Assay results taken from the RNAGym collection of RNA variant scans (doi:10.1038/nmeth.2970).

B1: NELF-E aptamer (parent)
chain: CCCAACGACUGCCGAGCGAGAUUACGCUUGAGCGCCCCACUGAGGAUGCCCACGGGCGAUUGGGGCACGG

Variants of: B1
Test: HiTS-RAP
Conditions: with NELF-E (Drosophila)
In short: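 Kd came from weighted Hill fits to the first binding curve, with intensities normalised to sequencing intensity and averaged per sequence, keeping only fits whose variance was below 1,000,000. That curve was imaged on an Illumina GAIIx flowcell, where sequenced aptamer DNA templates with a T7 promoter and ter site had been transcribed in situ by T7 RNA polymerase and halted by GST-Tus (30 minutes, 37°C). Before each image, clusters equilibrated for 30 minutes at room temperature with NELF-E-mOrange at 0.064 to 1000 nM in HEPES binding buffer.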

Point of comparison: CCCAACGACUGCCGAGGGAGAUUACGCUUGAGCGCCCUACUGAGGAUGCCCACGGGCGAUUGGGGCACGG, Kd 7.29 nM. Against it:
- CCCAACGACUGCCGAGGGAGAGUACGCUUGAGCGCCCCACUGAGGAUGCCCACGGGCGAUUGGGGCACGG — 1.5-fold lower, 4.82 nM
- CCCAACGACUGCCGAGGGAGACUACGCUUGAGCGCCCCACUGAGGAUGCCCACGGGCGAUUGGGGCACGG — within 1.5-fold, 5.02 nM
- CCCAACGACUGCCGAGUGAGAUGACGCUUGAGCGCCCCACUGAGGAUGCCCACGGGCGAUUGGGGCACGG — within 1.5-fold, 4.95 nM
- CCCAACGACUGCCGAGGGAGAUUACGCGUGAGCGCCCCACUGAGGAUGCCCACGGGCGAUUGGGGCACGG — within 1.5-fold, 6.4 nM
- CCCAACGACUGCCGAGGGAGAUUACGCCUGAGCGCCCCACUGAGGAUGCCCACGGGCGAUUGGGGCACGG — within 1.5-fold, 8.7 nM
- CCCAACGACUGCCGAGUGAGAUUACGCUUGAGCGCCCCACUGAGGAUGCCCACAGGCGAUUGGGGCACGG — 1.6-fold higher, 11.6 nM
- CCCAACGACUGCCGAGGGAGAUUACGCUUGAGCGCCCCACUGAGGAUGCCCACGGGCGAUUGUGGCACGG — within 1.5-fold, 10.3 nM
- CCCAACGACUGCCGAGGGAGAUUACGCUUGAGCGCCCCACGGAGGAUGCCCACGGGCGAUUGGGGCACGG — 1.5-fold lower, 4.85 nM
- CCCAACGACUGCCGAGGGAGAUUACGCUUGAGCGCUCCACUGAGGAUGCCCACGGGCGAUUGGGGCACGG — within 1.5-fold, 9.05 nM
- CCCAACGACUGCCGAGGCAGAUUACGCUUGAGCGCCCCACUGAGGAUGCCCACGGGCGAUUGGGGCACGG — within 1.5-fold, 6.41 nM
- CCCAACGACUGCCGAGGAAGAUUACGCUUGAGCGCCCCACUGAGGAUGCCCACGGGCGAUUGGGGCACGG — within 1.5-fold, 6.63 nM
- CCCAACGACUGCCGAGGUAGAUUACGCUUGAGCGCCCCACUGAGGAUGCCCACGGGCGAUUGGGGCACGG — within 1.5-fold, 6.33 nM
- CCCAACGACUGCCGAGGGAGAUUACGCUUGAGCGCCCCAGUGAGGAUGCCCACGGGCGAUUGGGGCACGG — within 1.5-fold, 5.54 nM
- CCCAACGACUGCCGAGUGAGAGUACGCUUGAGCGCCCCACUGAGGAUGCCCACGGGCGAUUGGGGCACGG — 1.6-fold lower, 4.67 nM
- CCCAACGACUGCCGAGGGAGAUUACGCUUGAGCACCCCACUGAGGAUGCCCACGGGCGAUUGGGGCACGG — within 1.5-fold, 8.48 nM
- CCCAACGACUGCCGAGGGAGAUUACGCUGGAGCGCCCCACUGAGGAUGCCCACGGGCGAUUGGGGCACGG — 1.5-fold lower, 4.86 nM
- CCCAACGACUGCCGAGGGAGAUUACGCUCGAGCGCCCCACUGAGGAUGCCCACGGGCGAUUGGGGCACGG — within 1.5-fold, 4.96 nM
- CCCAACGACUGCCGAGUGGGAUUACGCUUGAGCGCCCCACUGAGGAUGCCCACGGGCGAUUGGGGCACGG — the same, 7.29 nM
- CCCAACGACUGCCGAGUGAGAUUACGCUUGAGCGCCCCACUGAGGAUGCCCACGGGCGAUUGGAGCACGG — 1.5-fold higher, 11.1 nM
- CCCAACGACUGCCGAGUGAGAUUACGCUUGAGCGCCCCACUGAGGAUGCCCACGGGCGAUUGGGGCACGG — 1.6-fold lower, 4.56 nM
- CCCAACGACUGCCGAGGGAGAUUACGCUUGAGCGCCCCACUGAGGAUGCUCACGGGCGAUUGGGGCACGG — 2.2-fold higher, 15.9 nM
- CCCAACGACUGCCGAGGGAGAUUACACUUGAGCGCCCCACUGAGGAUGCCCACGGGCGAUUGGGGCACGG — within 1.5-fold, 5.44 nM
- CCCAACGACUGCCGAGGGAGAUUACGCUUAAGCGCCCCACUGAGGAUGCCCACGGGCGAUUGGGGCACGG — 2.1-fold lower, 3.42 nM
- CCCAACGACUGCCGAGGGAGAUUACGCUUGAGCGCCCCACUGAGGAUGCCCACGUGCGAUUGGGGCACGG — within 1.5-fold, 7.51 nM
- CCCAACGACUGCCGAGGGAGAUUACGCUUGAGCGCCCCACUGAGGAUGCCCACGAGCGAUUGGGGCACGG — within 1.5-fold, 7.03 nM
- CCCAACGACUGCCGAGGGAUAUUACGCUUGAGCGCCCCACUGAGGAUGCCCACGGGCGAUUGGGGCACGG — within 1.5-fold, 6.58 nM
- CCCAACGACUGCCGAGGGAAAUUACGCUUGAGCGCCCCACUGAGGAUGCCCACGGGCGAUUGGGGCACGG — within 1.5-fold, 5.92 nM
- CCCAACGACUGCCGAGUGAGAUUACGCUUGGGCGCCCCACUGAGGAUGCCCACGGGCGAUUGGGGCACGG — within 1.5-fold, 5.15 nM
- CCCAACGACUGCCGAGGGAGAUUACGCUUGAGCGCCCCACUGAGGAUGCCCACGGGCGAUUGGAGCACGG — within 1.5-fold, 6.78 nM
- CCCAACGACUGCCGAGUGAGAUUACGCUUGAGCGCCCCACUGGGGAUGCCCACGGGCGAUUGGGGCACGG — 2.8-fold higher, 20.5 nM
- CCCAACGACUGCCGAGUGAGAUUACGCUUGAGCACCCCACUGAGGAUGCCCACGGGCGAUUGGGGCACGG — within 1.5-fold, 5.49 nM
- CCCAACGACUGCCGAGGGAGAUUACGCUUGAGCGCCCCACUGAGGAGGCCCACGGGCGAUUGGGGCACGG — 1.6-fold lower, 4.63 nM
- CCCAACGACUGCCGAGUGAGAUUACGCUGGAGCGCCCCACUGAGGAUGCCCACGGGCGAUUGGGGCACGG — within 1.5-fold, 5.35 nM
- CCCAACGACUGCCGAGGGAGAUUACGCUUGAGCGCCCCACUGAGGAUGCCCACGGGCGAUUAGGGCACGG — 4-fold higher, 28.8 nM
- CCCAACGACUGCCGAGGGAGAUUACGCUUGAGCGCCCCACUGAGGAUGCCCACGGGCGAUUGGGUCACGG — within 1.5-fold, 7.17 nM
- CCCAACGACUGCCGAGGGAGAUGACGCUUGAGCGCCCCACUGAGGAUGCCCACGGGCGAUUGGGGCACGG — within 1.5-fold, 5.45 nM
- CCCAACGACUGCCGAGUGAGAUUGCGCUUGAGCGCCCCACUGAGGAUGCCCACGGGCGAUUGGGGCACGG — within 1.5-fold, 5.54 nM
- CCCAACGACUGCCGAGGGAGAUUACGCUUGAGCGCCCCACUGAGGAUGCCCACGGGUGAUUGGGGCACGG — within 1.5-fold, 5.45 nM
